From ChEMBL document CHEMBL4406821, “Novel dual inhibitors targeting CDK4 and VEGFR2 synergistically suppressed cancer progression and angiogenesis” (Eur J Med Chem, 2019)
pIC50: −log10 of the molar value. Activity calls are given as the source filed them. No cut-off for these calls is given here.

Tests used:
SiHa [1] = experiment: Inhibition of colony formation in human SiHa cells at 80 nM incubated for 5 days by crystal violet staining based light microscopy; format: functional, cell-based
In short: (§1)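 4 × 10^3 cells per well were cultured with graded concentrations for 5 days. Cells were then fixed with 20% methanol, stained with 0.5% crystal violet and photographed by light microscopy.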

HeLa [2] = experiment: Inhibition of colony formation in human HeLa cells at 80 nM incubated for 5 days by crystal violet staining based light microscopy; format: functional, cell-based; in short: as §1
MDA-MB-231 [3] = experiment: Induction of cell cycle arrest in human MDA-MB-231 cells assessed as accumulation in G0/G1 phase at 40 nM incubated for 36 hrs by propidium iodide staining based flow cytometry; format: functional
In short: (§2)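 Cells were treated with graded concentrations for 36 h, then fixed overnight in 70% ice-cold ethanol at 4°C and resuspended in PBS. Staining used 50 µg/ml PI plus 5 µg/ml RNase at 37°C for 30 min. DNA content was analysed by FACS to give G0/G1, S and G2/M fractions.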

T47D [4] = experiment: Inhibition of colony formation in human T47D cells at 40 nM incubated for 5 days by crystal violet staining based light microscopy; format: functional, cell-based
In short: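 MDA-MB-231, T-47D, SiHa and HeLa cells seeded at 4×10^3/well and cultured with varying concentrations of drug or vehicle for 5 days. Fixed in 20% methanol, stained with 0.5% crystal violet, photographed under light microscopy. DMEM (T-47D) with 10% FBS, 37°C, 5% CO2.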

SiHa [5] = experiment: Antiproliferative activity against human SiHa cells assessed as reduction in cell viability at 80 nM incubated for 48 hrs by EdU staining based laser scanning confocal microscopy; format: functional
In short: (§3)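 Cells, 5×10^4, were seeded in 24-well plates and treated for 48 h. They were then labeled using an EdU Apollo 488 imaging kit with Hoechst 33342 nuclear stain and imaged by laser scanning confocal microscopy. Percent EdU-positive cells = EdU-positive/Hoechst-stained × 100%.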

SiHa [6] = experiment: Antitumor activity against human SiHa cells xenografted in NOD/SCID BALB/c mouse assessed as tumor growth inhibition at 40 mg/kg, po administered for 21 days; format: functional, organism-based
T47D [7] = experiment: Antiproliferative activity against human T47D cells assessed as reduction in cell viability measured after 72 hrs by CCK8 assay; format: functional, cell-based
In short: (§4)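 Cells were seeded at 3×10³ cells/well and exposed to a range of concentrations or vehicle for 72 h. Viability was read by CCK-8 at 450 nm, with DMSO as blank and five replicates per sample. IC50 was calculated from the dose-response.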

HeLa [8] = experiment: Induction of apoptosis in human HeLa cells assessed as decrease in Bcl2 expression at 80 nM incubated for 48 hrs by Western blot analysis; format: functional, cell-based
In short: (§5)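 Cells were treated for 48 h, washed three times with PBS, and lysed in RIPA buffer. Immunoblots used anti-Rb, anti-phospho-Rb, anti-Ki67 and anti-Bcl-2 (each 1:1000), with β-actin as loading control.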

[9] = target: CDK4/Cyclin D3 (Homo sapiens) (UniProt P11802+P30281); experiment: Inhibition of recombinant full length human CDK4/Cyclin D3 using Rb-fragmen as substrate at 1 uM incubated for 40 mins by [gamma-33P]-ATP based radiometric assay relative to control; format: protein-complex assay
In short: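 Kinase panel profiling at 1 μM performed by Eurofins KinaseProfiler; percent inhibition reported as mean of two independent experiments.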

T47D [10] = experiment: Induction of cell cycle arrest in human T47D cells assessed as accumulation in G0/G1 phase at 40 nM incubated for 36 hrs by propidium iodide staining based flow cytometry; format: functional; in short: as §2
HeLa [11] = experiment: Antiproliferative activity against human HeLa cells assessed as reduction in cell viability measured after 72 hrs by CCK8 assay; format: functional, cell-based; in short: as §4
SiHa [12] = experiment: Induction of cell cycle arrest in human SiHa cells assessed as accumulation in G0/G1 phase at 80 nM incubated for 36 hrs by propidium iodide staining based flow cytometry; format: functional; in short: as §2
HUVEC [13] = experiment: Antiproliferative activity against HUVEC cells assessed as reduction in cell viability at 40 nM measured upto 72 hrs by CCK8 assay; format: functional, cell-based; conditions: Homo sapiens
In short: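 HUVECs, 3×10³ cells/well, kept in 1640 medium with 10% FBS at 37°C and 5% CO₂. Cells were treated at 20 or 40 nM or vehicle, and viability was read by CCK-8 (absorbance 450 nm) at 0, 12, 24, 36, 48, 60 and 72 h. Five replicates per sample.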

HUVEC [14] = experiment: Antiproliferative activity against HUVEC cells assessed as reduction in cell viability measured after 72 hrs by CCK8 assay; format: functional, cell-based; conditions: Homo sapiens; in short: as §4
T47D [15] = experiment: Induction of apoptosis in human T47D cells at 40 nM incubated for 48 hrs by annexin V FITC and propidium iodide staining based flow cytometry; format: functional, cell-based
In short: (§6)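 Annexin V-FITC/PI double staining with flow-cytometric readout. MDA-MB-231, T-47D, SiHa and HeLa cells were treated with graded concentrations for 48 h. MDA-MB-231 and T-47D were grown in DMEM and SiHa in 1640 medium, each with 10% FBS and 1% penicillin/streptomycin at 37°C under 5% CO2. Early- and late-stage apoptotic fractions were scored.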

MDA-MB-231 [16] = experiment: Induction of apoptosis in human MDA-MB-231 cells at 40 nM incubated for 48 hrs by annexin V FITC and propidium iodide staining based flow cytometry; format: functional, cell-based; in short: as §6
T47D [17] = experiment: Induction of apoptosis in human T47D cells assessed as decrease in Bcl2 expression at 40 nM incubated for 48 hrs by Western blot analysis; format: functional, cell-based
In short: (§7)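 Cancer cells were exposed to graded concentrations for 48 h, washed three times in PBS and lysed in RIPA buffer. Immunoblots were probed with anti-Rb, anti-phospho-Rb, anti-Ki67 and anti-Bcl-2, each at 1:1000. β-actin served as loading control.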

SiHa [18] = experiment: Induction of apoptosis in human SiHa cells assessed as decrease in Bcl2 expression at 80 nM incubated for 48 hrs by Western blot analysis; format: functional, cell-based; in short: as §7
HeLa [19] = experiment: Antiproliferative activity against human HeLa cells assessed as reduction in cell viability at 80 nM incubated for 48 hrs by EdU staining based laser scanning confocal microscopy; format: functional; in short: as §3
HeLa [20] = experiment: Induction of cell cycle arrest in human HeLa cells assessed as accumulation in G0/G1 phase at 80 nM incubated for 36 hrs by propidium iodide staining based flow cytometry; format: functional; in short: as §2
SiHa [21] = experiment: Induction of apoptosis in human SiHa cells at 40 nM incubated for 48 hrs by annexin V FITC and propidium iodide staining based flow cytometry; format: functional, cell-based; in short: as §6
MDA-MB-231 [22] = experiment: Induction of apoptosis in human MDA-MB-231 cells assessed as decrease in Bcl2 expression at 40 nM incubated for 48 hrs by Western blot analysis; format: functional, cell-based; in short: as §5
MDA-MB-231 [23] = experiment: Antiproliferative activity against human MDA-MB-231 cells at 40 nM assessed as reduction in cell viability incubated for 48 hrs by EdU staining based laser scanning confocal microscopy; format: functional; in short: as §3
SiHa [24] = experiment: Antitumor activity against human SiHa cells xenografted in NOD/SCID BALB/c mouse assessed as reduction in Ki67 expression at 40 mg/kg, po measured after 21 days by hematoxylin and eosin staining based immunohistochemistry; format: functional, organism-based
In short: (§8)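 Female NOD/SCID Balb/c mice, 6–8 weeks old, received 2×10^6 SiHa cells subcutaneously in the right flank. Once tumors reached 100 mm³, mice were randomized, 5 per group, and gavaged once daily for 21 days. Formalin-fixed, paraffin-embedded tumor sections were stained with Ki67 or CD31 antibody (1:100, 4 °C overnight), then biotin secondary and ABC-peroxidase/DAB, with hematoxylin counterstain.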

SiHa [25] = experiment: Antiproliferative activity against human SiHa cells assessed as reduction in cell viability measured after 72 hrs by CCK8 assay; format: functional, cell-based; in short: as §4
MDA-MB-231 [26] = experiment: Inhibition of colony formation in human MDA-MB-231 cells at 40 nM incubated for 5 days by crystal violet staining based light microscopy; format: functional, cell-based; in short: as §1
SiHa [27] = experiment: Antiangiogenic activity against human SiHa cells xenografted in NOD/SCID BALB/c mouse assessed as reduction in CD31 expression at 40 mg/kg, po measured after 21 days by hematoxylin and eosin staining based immunohistochemistry; format: functional, organism-based; in short: as §8
MDA-MB-231 [28] = experiment: Antiproliferative activity against human MDA-MB-231 cells assessed as reduction in cell viability measured after 72 hrs by CCK8 assay; format: functional, cell-based; conditions: MDA-MB-231, 72 h; in short: as §4
HeLa [29] = experiment: Induction of apoptosis in human HeLa cells at 40 nM incubated for 48 hrs by annexin V FITC and propidium iodide staining based flow cytometry; format: functional, cell-based
In short: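 Cells were treated for 48 h, stained with FITC Annexin V and PI, and analyzed by flow cytometry to count early and late apoptotic cells.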

T47D [30] = experiment: Antiproliferative activity against human T47D cells assessed as reduction in cell viability at 40 nM incubated for 48 hrs by EdU staining based laser scanning confocal microscopy; format: functional; in short: as §3
[31] = Toxicity in NOD/SCID BALB/c mouse xenografted with human SiHa cells assessed as body weight at 40 mg/kg, po administered for 21 days; format: organism-based; conditions: in vivo, 504 h
In short: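 Female NOD/SCID Balb/c mice, 6–8 weeks, implanted subcutaneously in right flank with 2×10^6 SiHa cells in 100 µL medium. At 100 mm³ tumors, randomized (5 mice/group) to daily oral gavage. Body weight monitored every 3 days; study ended day 21.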

With CCN1CCN(Cc2ccc(Nc3ncc(F)c(-c4cc(F)c5nc(C)n(C(C)C)c5c4)n3)nc2)CC1 [ABEMACICLIB] the inhibition (SiHa [1]) was “Active”, the inhibition (HeLa [2]) was “Active” and the Activity (MDA-MB-231 [3]) was “Active”. For the same compound, the inhibition (T47D [4]) was “Active”, the inhibition (SiHa [5]) was “Active” and the TGI (SiHa [6]) was “Active”. For the same compound, the pIC50 (T47D [7]) was 6.84, the Activity (HeLa [8]) was “Active” and the inhibition [9] was 99%. For the same compound, the Activity (T47D [10]) was “Active”, the pIC50 (HeLa [11]) was 6.11 and the Activity (SiHa [12]) was “Active”. For the same compound, the inhibition (HUVEC [13]) was “Active”, the pIC50 (HUVEC [14]) was 6.39 and the Activity (T47D [15]) was “Active”. The Activity (MDA-MB-231 [16]) was “Active”, the Activity (T47D [17]) was “Active” and the Activity (SiHa [18]) was “Active”. For the same compound, the inhibition (HeLa [19]) was “Active”, the Activity (HeLa [20]) was “Active” and the Activity (SiHa [21]) was “Active”. The Activity (MDA-MB-231 [22]) was “Active”, the inhibition (MDA-MB-231 [23]) was “Active” and the inhibition (SiHa [24]) was “Active”. For the same compound, the pIC50 (SiHa [25]) was 6.06, the inhibition (MDA-MB-231 [26]) was “Active” and the inhibition (SiHa [27]) was “Active”. For the same compound, the pIC50 (MDA-MB-231 [28]) was 7.21, the Activity (HeLa [29]) was “Active” and the inhibition (T47D [30]) was “Active”. The Activity [31] was “Non-Toxic”.
